What follows are compounds tested against T1, TcFPPS (Trypanosoma cruzi, UniProt Q95WL3) (assay: isothermal titration calorimetry, two-sequential-site fit).
T1 sequence (Q95WL3 1-362): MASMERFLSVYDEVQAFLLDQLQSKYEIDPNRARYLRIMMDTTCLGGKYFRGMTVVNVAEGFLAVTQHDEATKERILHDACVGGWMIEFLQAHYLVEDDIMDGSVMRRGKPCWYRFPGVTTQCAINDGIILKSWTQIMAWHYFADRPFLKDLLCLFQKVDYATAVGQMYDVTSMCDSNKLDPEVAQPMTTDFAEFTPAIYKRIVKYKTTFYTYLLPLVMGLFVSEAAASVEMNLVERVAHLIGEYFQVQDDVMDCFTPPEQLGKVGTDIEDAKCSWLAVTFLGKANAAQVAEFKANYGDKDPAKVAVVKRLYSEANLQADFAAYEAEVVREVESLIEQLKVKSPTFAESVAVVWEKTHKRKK
Type: binding
In short: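 TcFPPS carried an N-terminal His-tag, was expressed in E. coli BL21(DE3), and was purified by Ni-affinity and gel filtration. Protein at 22.5 μM was dialyzed into 20 mM HEPES pH 7.5, 1 M NaCl, 2 mM MgCl2, 2 mM TCEP. Test compound at 250 μM in the same buffer was injected (10 μL) every 300 s at 26°C. Dilution heats were subtracted and the first injection excluded. Isotherms were fitted to a two-sequential-site model.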

| Compound | Kd [nM] |
| --- | --- |
| O=P(O)(O)C(O)(Cn1ccnc1)P(=O)(O)O [91B, zoledronate] | 28.6 |
| O=P(O)(O)C(O)(Cc1cnc2ccccn12)P(=O)(O)O [261A, minodronate] | 10.9 |
| O=P(O)(O)C(O)(Cc1cccnc1)P(=O)(O)O [Ris, risedronate] | 66.7 |
